Data on one compound can be found in ChEMBL document CHEMBL5331127, “Discovery of ARD-2051 as a Potent and Orally Efficacious Proteolysis Targeting Chimera (PROTAC) Degrader of Androgen Receptor for the Treatment of Advanced Prostate Cancer” (J Med Chem, 2023).

Activity calls are given as the source filed them. The rule behind the calls is not given here.

The nature of data set [1]: Metabolic stability in mouse liver microsomes assessed as half life at 1 uM measured upto 45 mins in presence of NADPH by LC-MS/MS analysis. The data set is classed as ADME, Microsome. As to conditions: 0.75 h. The gist of the method: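 Pooled liver microsomes from each species: 1 μM compound with 0.5 mg/mL microsomes and 1.7 mM NADPH in 0.1 M K-phosphate, pH 7.4, 5 mM MgCl2, 37 °C. Sampled at 0, 5, 10, 15, 30 and 45 min with cold ACN quench. No-NADPH incubation as negative control; ketanserin as positive control. LC-MS/MS; half-life from ln(remaining) versus time.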

Another data set deals with T1, Cytochrome P450 2B6 (Homo sapiens, UniProt P20813).
T1 sequence (P20813 whole entry): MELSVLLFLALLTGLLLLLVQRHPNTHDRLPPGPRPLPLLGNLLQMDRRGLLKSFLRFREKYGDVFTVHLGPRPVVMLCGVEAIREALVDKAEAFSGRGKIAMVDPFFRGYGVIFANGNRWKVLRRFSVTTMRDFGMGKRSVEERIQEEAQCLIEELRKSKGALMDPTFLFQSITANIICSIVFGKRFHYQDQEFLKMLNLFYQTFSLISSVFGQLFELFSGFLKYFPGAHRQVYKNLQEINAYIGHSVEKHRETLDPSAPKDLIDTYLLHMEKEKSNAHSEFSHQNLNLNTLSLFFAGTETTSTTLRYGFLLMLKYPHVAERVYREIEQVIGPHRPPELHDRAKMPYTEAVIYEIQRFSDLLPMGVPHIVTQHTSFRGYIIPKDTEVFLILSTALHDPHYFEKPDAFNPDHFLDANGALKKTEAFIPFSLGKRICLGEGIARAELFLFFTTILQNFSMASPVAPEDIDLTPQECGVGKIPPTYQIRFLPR
The experiment in a line: Inhibition of CYP2B6 in human liver microsomes preincubated for 5 mins followed by NADPH addition and measured after 10 mins by LC/MS analysis. The data set is classed as ADME, Microsome.

Data set [2] can be described thus: Half life in Beagle dog at 1 mg/kg, iv measured upto 24 hrs by LC-MS/MS analysis. The data set is classed as ADME, organism-based, Canis lupus familiaris. Particulars: in vivo. Put shortly:
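Male ICR mice (2 mg/kg), male SD rats (1 mg/kg) or male Beagle dogs (1 mg/kg) given a single intravenous dose in 10% PEG400 + 90% PBS adjusted to pH 8.0 with NaOH.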

Data set [3] in a line: Metabolic stability in rat hepatocytes assessed as half life at 1 uM measured upto 120 mins in presence of NADPH by LC-MS/MS analysis. The data set is classed as ADME, cell-based, Hepatocyte. Particulars: 2 h.
The nature of data set [4]: Downregulation of KLK3 gene expression in human LNCaP cells at 0.3 nM incubated for 24 hrs by qRT-PCR analysis. The data set is classed as functional. The gist of the method: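 LNCaP cells (RPMI 1640) or VCaP cells (DMEM Glutamax), both with 10% FBS, treated for 24 h. KLK3 mRNA measured by qRT-PCR and calculated by the comparative CT method against GAPDH and vehicle.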

Data set [5] in a line: Drug concentration in CB17 SCID mouse plasma xenografted with human VCaP cells at 12.5 mg/kg, po measured after 6 hrs by LC-MS/MS analysis. The data set is classed as ADME, organism-based. Put shortly: (§1)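 SCID mice bearing one VCaP tumour each given a single oral 12.5 mg/kg dose in 100% PEG200. Plasma and tumour tissue collected at 6 and 24 h, 3 mice per time point. Values are mean ± SD.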

In data set [6] the target is T2, Androgen receptor (Homo sapiens) (UniProt P10275).
T2 sequence (whole entry): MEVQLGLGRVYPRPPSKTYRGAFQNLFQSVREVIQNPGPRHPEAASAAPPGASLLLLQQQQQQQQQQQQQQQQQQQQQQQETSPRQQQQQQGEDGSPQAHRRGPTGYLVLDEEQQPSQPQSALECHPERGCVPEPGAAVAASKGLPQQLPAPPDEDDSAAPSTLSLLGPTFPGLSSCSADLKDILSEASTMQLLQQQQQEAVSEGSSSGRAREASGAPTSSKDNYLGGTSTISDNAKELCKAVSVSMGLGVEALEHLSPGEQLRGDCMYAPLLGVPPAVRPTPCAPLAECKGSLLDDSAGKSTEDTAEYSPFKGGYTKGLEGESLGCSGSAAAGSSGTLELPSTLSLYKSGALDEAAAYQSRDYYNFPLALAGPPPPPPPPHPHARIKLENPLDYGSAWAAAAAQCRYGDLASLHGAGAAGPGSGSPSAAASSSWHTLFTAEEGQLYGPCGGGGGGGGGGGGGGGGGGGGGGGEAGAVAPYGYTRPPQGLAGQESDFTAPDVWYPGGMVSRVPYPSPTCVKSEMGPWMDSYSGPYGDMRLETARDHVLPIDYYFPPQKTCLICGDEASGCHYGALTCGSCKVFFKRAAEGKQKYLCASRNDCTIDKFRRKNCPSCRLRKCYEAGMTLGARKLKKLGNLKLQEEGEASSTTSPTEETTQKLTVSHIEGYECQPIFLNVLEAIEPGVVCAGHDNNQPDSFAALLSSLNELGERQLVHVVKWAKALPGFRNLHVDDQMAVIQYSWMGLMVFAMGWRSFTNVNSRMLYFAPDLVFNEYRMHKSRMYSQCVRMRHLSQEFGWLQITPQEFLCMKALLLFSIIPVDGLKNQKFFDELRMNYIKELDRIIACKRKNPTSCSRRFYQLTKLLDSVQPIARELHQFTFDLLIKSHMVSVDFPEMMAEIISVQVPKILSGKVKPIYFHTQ
As to the kind of experiment: Induction of androgen receptor degradation in human VCaP cells at 1 uM after 24 hrs by Western blotting analysis relative to control. The data set is classed as cell-based. Put shortly:
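VCaP cells treated for 24 h at 10, 100 or 1000 nM. AR protein measured by Western blotting.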

For another data set, the system named is LNCaP. As to the kind of experiment: Induction of androgen receptor degradation in human LNCaP cells at 100 nM pretreated with MG132 for 2 hrs followed by compound addition and 3 hrs by Western blot analysis. The data set is classed as functional, cell-based. Particulars: time 5.0 hrs. Put shortly: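 LNCaP or VCaP cells pretreated 2 h with DMSO, ARi-12 (10 μM), thalidomide (10 μM), MG-132 (3 μM) or MLN4924 (0.5 μM), then given degrader at 100 nM for 3 h. AR measured by Western blot with GAPDH as loading control.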

The nature of data set [7]: Drug concentration in CB17 SCID mouse tumor xenografted with human VCaP cells at 12.5 mg/kg, po measured after 24 hrs by LC-MS/MS analysis. As to conditions: read-out: Ct. The data set is classed as ADME, organism-based, Neoplasm. The gist of the method: as §1
For the next data set, the target named is Cytochrome P450 2C9 (Homo sapiens, UniProt P11712). As to the kind of experiment: Inhibition of CYP2C9 in human liver microsomes preincubated for 5 mins followed by NADPH addition and measured after 10 mins by LC/MS analysis. The data set is classed as ADME, Microsome.
Data set [8] is described as follows: Plasma protein binding in rat at 1 uM after 5 hrs by equilibrium dialysis based LC-MS/MS analysis. The data set is classed as ADME, cell-free. Put shortly:
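Equilibrium dialysis of pooled plasma of each species spiked at 1 μM against 0.1 M sodium phosphate, pH 7.4. 5 h at 37 °C with shaking at 60 rpm. Both sides matrix-matched, ACN/IS quench, LC/MS. % bound = 100 − (buffer/plasma peak-area ratio × 100); recovery also calculated. Warfarin as reference.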

Cytochrome P450 2C9, sequence (P11712 whole entry): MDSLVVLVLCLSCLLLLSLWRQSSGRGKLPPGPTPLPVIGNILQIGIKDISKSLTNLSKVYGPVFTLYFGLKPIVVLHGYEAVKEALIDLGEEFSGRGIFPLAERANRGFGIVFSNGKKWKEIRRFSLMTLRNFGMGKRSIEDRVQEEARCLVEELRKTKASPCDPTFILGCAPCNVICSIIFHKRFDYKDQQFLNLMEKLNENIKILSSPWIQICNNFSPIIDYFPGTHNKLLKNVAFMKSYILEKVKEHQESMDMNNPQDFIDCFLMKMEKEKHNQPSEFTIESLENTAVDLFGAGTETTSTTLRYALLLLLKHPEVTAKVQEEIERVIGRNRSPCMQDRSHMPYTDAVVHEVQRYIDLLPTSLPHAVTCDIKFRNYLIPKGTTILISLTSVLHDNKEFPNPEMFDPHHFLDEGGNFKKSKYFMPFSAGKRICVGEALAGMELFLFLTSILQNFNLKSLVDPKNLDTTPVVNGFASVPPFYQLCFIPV

Take `C[C@H]1CC2(CCN(c3ccc(C(=O)N4CCN(C5CN(c6ccc7c(c6)C(=O)N(C6CCC(=O)NC6=O)C7=O)C5)CC4)cc3)CC2)CN1c1ccc(C#N)c(Cl)c1` (stereo partly specified): the t1/2 in [1] was more than 1 h; in data set [2], 8.9 h; in [3], more than 2 h. For the same compound, the half-maximal inhibitory concentration (IC50) at Cytochrome P450 2B6 and on Cytochrome P450 2C9 was more than 10 µM throughout. Besides, the Activity was 53% in data set [4] and more than 95% in data set [6]. The same compound returned a concentration at 6 h in [5] of 985 ng/mL. For the same compound, in the data set with LNCaP, the result was inactive. For the same compound, in [7], the concentration at 24 h came to 183 ng/mL. In addition, in [8], the PPB is reported as 99.1%.
